Where a name gives a salt, the structure may show the parent alone. Read-outs that look alike come from different tables or passages of the source.
Tests used:
[1] = test system: HEK293 T-REx CLPP−/− cells; assay: Growth inhibition profiling; type: cell-based, human; details: read-out: IC50 (nM), HEK293 T-REx CLPP−/−
[2] = test system: HEK293 T-REx WT cells; assay: Growth inhibition profiling; type: cell-based, human; details: read-out: IC50 (nM), HEK293 T-REx WT
[3] = test system: MDA-MB-231 WT cells; assay: Growth inhibition profiling; type: cell-based, human; details: read-out: IC50 (nM), MDA-MB-231 WT
[4] = test system: TFAM and Grp75 levels in MDA-MB-231 WT cells; assay: Western blot of TFAM and Grp75, MDA-MB-231 WT; type: cell-based, human; details: 1 μM, 24 hours
How it was run: (§1)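 MDA-MB-231 cells (WT or CLPP−/−) were grown in DMEM/F-12 with 10% FBS and 2 mM L-glutamine. They were treated for 24 hours with 1 μM test compound or 6 μM of a reference compound. Pellets were sonicated in Dulbecco's PBS and protein was equalized. TFAM and Grp75 were detected by SDS-PAGE, transfer to PVDF and western blotting, imaged by film.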

[5] = test system: WT and CLPP−/− MDA-MB-231 cells; assay: Apoptotic onset check; type: cell-based, human
How it was run: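 WT and CLPP−/− MDA-MB-231 cells in DMEM/F-12 with 10% FBS and 2 mM L-glutamine were exposed to 1 μM test compound or DMSO for 24 hours. Morphology was checked by light microscopy and nuclei by DAPI fluorescence. Positive control was 2 μM doxorubicin or DMSO for 72 hours. Lysates were made by sonication in Dulbecco's PBS and protein-equalized, then run on SDS-PAGE, immunoblotted on PVDF and imaged on film.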

[6] = target: human ClpP (Homo sapiens, UniProt Q16740); assay: Casein-FITC degradation assay; type: biochemical; details: for Casein-FITC degradation h (at 2.5 μM ClpP): Hill coefficient, 2.5 μM ClpP protomer
Sequence of human ClpP (Q16740 57-277): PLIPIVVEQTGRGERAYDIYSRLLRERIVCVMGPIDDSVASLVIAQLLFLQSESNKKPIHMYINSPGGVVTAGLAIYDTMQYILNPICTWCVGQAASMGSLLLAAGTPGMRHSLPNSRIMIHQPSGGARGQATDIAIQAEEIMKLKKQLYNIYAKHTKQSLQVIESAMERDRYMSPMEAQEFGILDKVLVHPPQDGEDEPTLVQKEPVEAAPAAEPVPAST

[7] = test system: MDA-MB-231 CLPX−/− cells; assay: Growth inhibition profiling; type: cell-based, human; details: read-out: IC50 (nM), MDA-MB-231 CLPX−/−
[8] = test system: MDA-MB-231 CLPP−/− cells; assay: Growth inhibition profiling; type: cell-based, human; details: read-out: IC50 (nM), MDA-MB-231 CLPP−/−
[9] = test system: TFAM and Grp75 levels in MDA-MB-231 CLPP−/− cells; assay: Western blot of TFAM and Grp75, MDA-MB-231 CLPP−/−; type: cell-based, human; details: 1 μM, 24 hours
How it was run: as §1

[10] = test system: HEK293 T-REx CLPX−/− cells; assay: Growth inhibition profiling; type: cell-based, human; details: read-out: IC50 (nM), HEK293 T-REx CLPX−/−
[11] = test system: COLO205; assay: One-dose NCI-60 screen, COLO205; type: cell-based, human; details: 10 μM, 48-hour exposure
How it was run: (§2)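 Run by NCI DCTD. Cells were seeded at 5,000–40,000/well in RPMI 1640 with 5% FBS and 2 mM L-glutamine and grown 24 h at 37 °C, 5% CO2. Test compound was added at 10 μM final for 48 h, with a time-zero plate kept. Cells were fixed with cold TCA (10% final for adherent, 16% for non-adherent) and stained with 0.4% SRB. Growth was calculated from A515 at 0 and 48 h.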

[12] = test system: MDA-MB-231; assay: One-dose NCI-60 screen, MDA-MB-231; type: cell-based, human; details: 10 μM, 48-hour exposure
[13] = test system: MDA-MB-468; assay: One-dose NCI-60 screen, MDA-MB-468; type: cell-based, human; details: 10 μM, 48-hour exposure
How it was run: as §2

[14] = target: ClpP (substrate TFAM lacking the MTS) (Homo sapiens, UniProt Q16740); assay: In vitro degradation assay using TFAM; type: biochemical; details: 20 μM compound, 13.5 μM TFAM, 15.5 μM ClpP, 37 °C, 0-5 h
Sequence of ClpP (substrate TFAM lacking the MTS) (Q16740 57-277): as above

[15] = Homo sapiens, HEK293-T-REx, 72 h

Row | SMILES | Casein-FITC degradation h (at 2.5 μM ClpP) [6] | IC50 ([3]; Homo sapiens, MDA-MB-231, 72 h) [nM] | Kd [6] [nM] | IC50 ([7]; Homo sapiens, MDA-MB-231, 72 h) [nM] | IC50 ([8]; Homo sapiens, MDA-MB-231, 72 h) [nM] | IC50 ([1]; 72 hr, SRB assay) [nM] | IC50 ([2]; 72 hr, SRB assay) [nM] | IC50 ([3]; 72 hr, SRB assay) [nM] | IC50 ([7]; 72 hr, SRB assay) [nM] | IC50 ([8]; 72 hr, SRB assay) [nM] | IC50 ([10]; 72 hr, SRB assay) [nM] | IC50 [1, 15] [nM] | IC50 [2, 15] [nM] | growth suppression [12] [%] | lethality [13] [%] | IC50 [10, 15] [nM] | also measured
1 | Cn1c2c(c(=O)n(Cc3ccc(Cl)cc3)c1=O)CN(Cc1cccc(C#N)c1)CC2 [TR-57, 3-((3-(4-chlorobenzyl)-1-methyl-2,4-dioxo-1,2,3,4,7,8-hexahydropyrido[4,3-d]pyrimidin-6(5H)-yl)methyl)benzonitrile] | 9.4 ± 7.8 | 19.3 ± 0.2 | 15.5 ± 12 | 19.9 ± 0.3 | > 1000 |  |  |  |  |  |  | > 1000 | 8.9 ± 0.2 | 68 | 15 | 11.8 ± 0.4 | lethality [11]: 41%
2 | N#Cc1cccc(CN2CCc3ncn(Cc4ccc(Cl)cc4)c(=O)c3C2)c1 [TR-107] | 5.5 ± 0.7 |  |  |  |  | > 1000 | 22.8 ± 0.7 | 29.4 ± 0.2 | 27.4 ± 0.8 | > 1000 | 27 ± 2 |  |  | 73 | 22 |  | 
3 | COc1cccc2c1C(=O)c1c(O)c3c(c(O)c1C2=O)C[C@@](O)(C(=O)CO)C[C@@H]3O[C@H]1C[C@H](N)[C@H](O)[C@H](C)O1 [doxorubicin, doxorubicin hydrochloride, reference compound] |  |  |  |  |  |  |  |  |  |  |  |  |  |  |  |  | caspase 9 cleavage ([5]; 2 μM, 72 hrs, positive control): clearly showed caspase 9 cleavage

Second part, led by results:

Row | Casein-FITC degradation h (at 2.5 μM ClpP) [6] | IC50 ([3]; Homo sapiens, MDA-MB-231, 72 h) [nM] | Kd [6] [nM] | IC50 ([7]; Homo sapiens, MDA-MB-231, 72 h) [nM] | IC50 ([8]; Homo sapiens, MDA-MB-231, 72 h) [nM] | SMILES | IC50 ([1]; 72 hr, SRB assay) [nM] | IC50 ([2]; 72 hr, SRB assay) [nM] | IC50 ([3]; 72 hr, SRB assay) [nM] | IC50 ([7]; 72 hr, SRB assay) [nM] | IC50 ([8]; 72 hr, SRB assay) [nM] | IC50 ([10]; 72 hr, SRB assay) [nM] | IC50 [1, 15] [nM] | IC50 [2, 15] [nM] | growth suppression [12] [%] | lethality [13] [%] | IC50 [10, 15] [nM] | also measured
4 | 8.1 ± 1.2 |  |  |  |  | C#Cc1cccc(CN2CCC3=C(C2)C(=O)N(Cc2ccc(Cl)cc2)C2=NCCN23)c1 [TR-27] | > 1000 | 46.1 ± 1.3 | 90.7 ± 1.7 | 98.9 ± 1.7 | > 1000 | 57.7 ± 3.4 |  |  |  |  |  | levels of TFAM and Grp75 [4]: reduced; ClpX level ([5]; 1 μM, 24 hours): reduced; signs of apoptosis (morphology, nuclear integrity, Mcl1, caspases 9, 3, 8) ([5]; 1 μM, 24 hours): absence of significant apoptosis; levels of TFAM and Grp75 [9]: unchanged
5 | 10.9 ± 2.5 | 9.4 ± 0.2 | 23.3 ± 9.1 | 9.4 ± 0.2 | > 1000 | N#Cc1cccc(CN2CCC3=C(C2)C(=O)N(Cc2ccc(Cl)cc2)C2=NCCN23)c1 [TR-65, 3-((4-(4-Chlorobenzyl)-5-oxo-1,2,4,5,8,9-hexahydroimidazo[1,2-a]pyrido[3,4-e]pyrimidin-7(6H)-yl)methyl)benzonitrile] |  |  |  |  |  |  | > 1000 | 9.8 ± 0.3 |  |  | 11 ± 0.2 | degradation of TFAM by compound-activated ClpP [14]: degradation of TFAM by TR-activated ClpP in a time-dependent manner
6 | 6.2 ± 1.3 | 27.8 ± 0.4 | 29.1 ± 7.8 | 29.5 ± 0.7 | > 1000 | N#Cc1cccc(CN2CCc3ncn(Cc4ccc(Br)cc4)c(=O)c3C2)c1 [TR-133, 3-([3-[(4-bromophenyl)methyl]-4-oxo-3H,4H,5H,6H,7H,8H-pyrido[4,3-d]pyrimidin-6-yl]methyl)benzonitrile] |  |  |  |  |  |  | > 1000 | 20.7 ± 0.7 |  |  | 26 ± 2 | 
